Data published in ChEMBL document CHEMBL1156498, “4-Hydroxynonenal, an endogenous aldehyde, causes pain and neurogenic inflammation through activation of the irritant receptor TRPA1” (Proc Natl Acad Sci U S A, 2007).
pEC50: −log10 of the molar value. One block for each molecule: values may come before it. Active and inactive are the calls of the source. The rule behind the calls is not given here.

How the values were obtained:
Rattus norvegicus [1] = species on record: Rattus norvegicus; test: Reduction of capsaocin-induction of allodynia in rat
[2] = target: Transient receptor potential cation channel subfamily A member 1 (Rattus norvegicus) (UniProt Q6RI86); test: Activity at TRPA1 channel in rat dorsal root ganglion neurons assessed as attenuation of capsaicin-induced intracellular calcium; format: tissue-based
Method in brief: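 Cultured rat DRG neurons, Fura2/AM calcium imaging. Capsaicin (0.1 μM)-evoked [Ca2+]i responses measured in the presence of TRPA1 antagonists.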

Mus musculus [3] = species on record: Mus musculus; test: Attenuation of capsaicin-induction of paw lifting in Swiss mouse; format: functional, organism-based
Method in brief: (§1)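 Mouse nocifensive test: intraplantar capsaicin (0.1 nmol/20 μl, in 4% DMSO) or HNE (120 nmol/20 μl, in saline), with camphor, gentamycin or capsazepine co-injected intraplantar. Licking/lifting time recorded for 5 min; vehicle controls. Mean ± SEM; ANOVA with Bonferroni.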

Esophagus [4] = test: Induction of neurogenic inflammation in capsaicin desensitized rat esophagus assessed as substance P release per 20 mins at 50 uM; format: functional
Method in brief: (§2)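 Rat lumbar dorsal spinal cord or esophagus slices (~0.4 mm), superfused in Krebs' solution at 37°C after 60 min stabilization. Tissue desensitized beforehand with 10 μM capsaicin for 20 min. Fractions collected at 10-min intervals into ethanoic acid (final 2 N), freeze-dried, and assayed for SP or CGRP immunoreactivity. Results in fmol/g/20 min, at least four experiments.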

Spinal cord [5] = test: Induction of neurogenic inflammation in capsaicin desensitized rat dorsal spinal cord assessed as substance P release per 20 mins at 10 uM; format: functional
Method in brief: as §2

Esophagus [6] = test: Induction of neurogenic inflammation in capsaicin desensitized rat esophagus assessed as CGRP release per 20 mins at 50 uM; format: functional
Method in brief: as §2

Spinal cord [7] = test: Induction of neurogenic inflammation in capsaicin desensitized rat dorsal spinal cord assessed as CGRP peptide release per 20 mins at 10 uM; format: functional
Method in brief: as §2

Spinal cord [8] = test: Induction of neurogenic inflammation in rat dorsal spinal cord assessed as CGRP release per 20 mins at 10 uM in calcium free medium; format: functional
Method in brief: (§3)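 Rat dorsal spinal cord or esophagus slices superfused in Krebs' solution at 37°C, with extracellular Ca2+ chelated by 2 mM EGTA added to the bath. Fractions collected every 10 min into ethanoic acid (final 2 N), freeze-dried, and assayed for SP or CGRP immunoreactivity. Results in fmol/g/20 min, at least four experiments.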

Esophagus [9] = test: Induction of neurogenic inflammation in rat esophagus assessed as CGRP release per 20 mins at 50 uM in calcium free medium; format: functional
Method in brief: as §3

Spinal cord [10] = test: Induction of neurogenic inflammation in rat dorsal spinal cord assessed as substance P release per 20 mins at 10 uM; format: functional
Method in brief: (§4)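 Rat lumbar dorsal spinal cord or esophagus slices (~0.4 mm), stabilized 60 min in Krebs' solution at 37°C, then superfused. Fractions collected at 10-min intervals into ethanoic acid (final 2 N), freeze-dried, reconstituted, and assayed for SP or CGRP immunoreactivity. Results in fmol/g/20 min, at least four experiments.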

Esophagus [11] = test: Induction of neurogenic inflammation in rat esophagus assessed as substance P release per 20 mins at 50 uM; format: functional
Method in brief: as §4

Esophagus [12] = test: Induction of neurogenic inflammation in rat esophagus assessed as CGRP release per 20 mins at 50 uM; format: functional
Method in brief: as §4

Esophagus [13] = test: Induction of neurogenic inflammation in rat esophagus assessed as substance P release per 20 mins at 50 uM in calcium free medium; format: functional
Method in brief: as §3

Spinal cord [14] = test: Induction of neurogenic inflammation in rat dorsal spinal cord assessed as substance P release per 20 mins at 10 uM in calcium free medium; format: functional
Method in brief: as §3

Spinal cord [15] = test: Induction of neurogenic inflammation in rat dorsal spinal cord assessed as CGRP peptide release per 20 mins at 10 uM; format: functional
Method in brief: as §4

Mus musculus [16] = species on record: Mus musculus; test: Inhibition of capsaicin-induction of paw lifting in Swiss mouse; format: functional, organism-based
Method in brief: as §1

Rattus norvegicus [17] = species on record: Rattus norvegicus; test: Reversal of induction of allodynia in rat in presence of gentamycin
Rattus norvegicus [18] = species on record: Rattus norvegicus; test: Reversal of induction of allodynia in rat in presence of capsazepine
[19] = target: Transient receptor potential cation channel subfamily A member 1 (Rattus norvegicus) (UniProt Q6RI86); test: Activation of TRPA1 channel in rat dorsal root ganglion neurons assessed as increase in intracellular calcium level at 300 uM; format: tissue-based
Method in brief: (§5)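 Cultured rat dorsal root ganglion neurons loaded with Fura2/AM. HNE bath-applied across 30–500 μM. Ratiometric calcium imaging of the rise in [Ca2+]i, with capsaicin response recorded. Dose–response curve built from n ≥ 22 cells; mean ± SEM.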

[20] = target: T1, Transient receptor potential cation channel subfamily A member 1 (Rattus norvegicus, UniProt Q6RI86); test: Activation of TRPA1 channel in rat dorsal root ganglion neurons assessed as increase in intracellular calcium level; format: tissue-based
Method in brief: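 Rat DRG neurons in culture, loaded with Fura2/AM and read by ratiometric calcium imaging. Agonist applied in the bath at 30–500 μM, with a concentration-response used to derive the EC50. n ≥ 22 cells.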

Mus musculus [21] = species on record: Mus musculus; test: Reversal of induction of paw lifting in Swiss mouse at 15 to 240 nmol/paw in presence gentamycin; format: functional, organism-based
Method in brief: as §1

[22] = target: Transient receptor potential cation channel subfamily A member 1 (Rattus norvegicus) (UniProt Q6RI86); test: Reversal of activation of TRPA1 channel in rat dorsal root ganglion neurons at 100 uM by calcium imaging in presence of capsazepine; format: tissue-based
Method in brief: (§6)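 Cultured rat DRG neurons, Fura2/AM ratiometric calcium imaging. HNE 100 μM-evoked [Ca2+]i rise measured with ruthenium red (1 μM), (+) camphor (1 mM), gentamycin (100 μM) or capsazepine (10 μM), each versus vehicle. n ≥ 22 cells; mean ± SEM; Bonferroni test.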

[23] = target: Transient receptor potential cation channel subfamily A member 1 (Rattus norvegicus) (UniProt Q6RI86); test: Reversal of activation of TRPA1 channel in rat dorsal root ganglion neurons at 100 uM by calcium imaging in presence of gentamycin; format: tissue-based
Method in brief: as §6

Mus musculus [24] = test: Induction of paw lifting in TRPA1-deficient intraplantarly dosed Swiss mouse at 120 nmol/paw; format: functional, organism-based
Method in brief: (§7)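 Male TRPA1-deficient mice and wild-type littermates (about 30 g) injected intraplantar with HNE 120 nmol in 20 μl 0.9% saline. Total licking/lifting time recorded for 5 min, scored blind to genotype. n = 6 per group; single-factor ANOVA.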

Mus musculus [25] = species on record: Mus musculus; test: Induction of paw licking in Swiss mouse; format: functional, organism-based
Method in brief: (§8)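 Male Swiss mice injected intraplantar with HNE at 15–240 nmol in 20 μl saline, then placed in a chamber. Total time licking and lifting the injected paw recorded for 5 min.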

Rattus norvegicus [26] = test: Increase in plasma extravasation in intraplantar dosed rat hind paw; format: functional, organism-based
Method in brief: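 Male Sprague–Dawley rats (250 g) given Evans Blue (30 mg/kg) into the tail vein 1 min before intraplantar HNE (60–150 nmol in 30 μl) or vehicle. Killed by exsanguination at 30 min; paw skin dye extracted in formamide 48 h at room temperature in the dark and read at 620 nm, expressed as ng/g wet tissue. SR140333 (1.6 μmol/kg i.v.) given 15 min before. n ≥ 4.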

Esophagus [27] = test: Induction of neurogenic inflammation in rat esophagus assessed as substance P release for 20 mins; format: functional, tissue-based
Method in brief: (§9)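 Rat lumbar dorsal spinal cord or esophagus slices (≈0.4 mm), stabilized 60 min in Krebs' solution at 37°C. Agonist superfused 20 min (HNE 50 or 100 μM). Fractions collected every 10 min into ethanoic acid (final 2 N), freeze-dried, and assayed for SP- or CGRP-like immunoreactivity (fmol/g/20 min). Controls: capsaicin desensitization (10 μM, 20 min) or 2 mM EGTA. n ≥ 4 slices; mean ± SEM.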

[28] = target: Transient receptor potential cation channel subfamily A member 1 (Rattus norvegicus) (UniProt Q6RI86); test: Agonist activity at rat TRPA1 channel expressed in HEK293 cells assessed as increase in intracellular calcium; format: functional, cell-based
Method in brief: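 Stable Flp-In HEK293 line expressing C-terminally HA11-tagged rat TRPA1 under a tetracycline-inducible promoter, induced with 0.1 μg/ml tetracycline 16 h before testing. Uninduced and vector-control cells also tested. Fura2/AM [Ca2+]i read in a fluorescence plate reader, 30,000 cells per well, n = 4 wells per concentration. Concentration–response used to derive EC50.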

Mus musculus [29] = test: Induction of paw licking in intraplantarly dosed TRPA1-deficient Swiss mouse at 120 nmol/paw; format: functional, organism-based
Method in brief: as §7

Rattus norvegicus [30] = species on record: Rattus norvegicus; test: Induction of allodynia in rat
Spinal cord [31] = test: Induction of neurogenic inflammation in rat dorsal spinal cord assessed as CGRP peptide release for 20 mins; format: functional, tissue-based
Method in brief: as §9

[32] = target: Transient receptor potential cation channel subfamily A member 1 (Homo sapiens) (UniProt O75762); test: Agonist activity at human TRPA1 channel expressed in xenopus oocytes assessed as membrane currents by two electrode voltage-clamp technique; format: functional, cell-based; conditions: Oocyte
Method in brief: (§10)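 Two-electrode voltage clamp at +70 mV holding potential on Xenopus oocytes expressing human TRPA1, with voltage ramps for current–voltage relationships. Agonist challenge followed by ruthenium red (10 μM) block; 2-aminoethyl diphenylborinate (200 μM) used as reference agonist.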

Spinal cord [33] = test: Induction of neurogenic inflammation in rat dorsal spinal cord assessed as substance P release for 20 mins; format: functional, tissue-based
Method in brief: as §9

Esophagus [34] = test: Induction of neurogenic inflammation in rat esophagus assessed as CGRP peptide release for 20 mins; format: functional, tissue-based
Method in brief: as §9

Mus musculus [35] = species on record: Mus musculus; test: Induction of paw lifting in Swiss mouse; format: functional, organism-based
Method in brief: as §8

[36] = target: Transient receptor potential cation channel subfamily A member 1 (Homo sapiens) (UniProt O75762); test: Reversal of activation of human TRPA1 channel expressed in xenopus oocytes by two electrode voltage-clamp technique in presence of ruthenium red; format: cell-based; conditions: Oocyte
Method in brief: as §10

[37] = target: T1, Transient receptor potential cation channel subfamily A member 1; test: Agonist activity at rat TRPA1 channel expressed in tetracycline induced HEK293 cells assessed as increase in intracellular calcium; format: functional, cell-based
Method in brief: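 Stable HEK293 FLPTREX line carrying HA-tagged rat TRPA1 under a tetracycline-inducible promoter. Expression induced with 0.1 μg/ml tetracycline 16 h before the assay. Fura2/AM [Ca2+]i read on a multiwell fluorescence plate reader, 30,000 cells per well, 10–100 μM, n = 4 wells per concentration, EC50 derived.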

Rattus norvegicus [38] = species on record: Rattus norvegicus; test: Reversal of induction of allodynia in rat in presence of camphor
Mus musculus [39] = test: Induction of paw licking in intraplantarly dosed Swiss mouse at 120 nmol/paw; format: functional, organism-based
Method in brief: (§11)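 Male Swiss mice injected intraplantar with HNE 120 nmol in 20 μl 0.9% saline. Time spent licking and lifting the injected paw recorded for 5 min immediately after injection; vehicle controls.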

[40] = target: Transient receptor potential cation channel subfamily A member 1 (Rattus norvegicus) (UniProt Q6RI86); test: Reversal of activation of TRPA1 channel in rat dorsal root ganglion neurons at 100 uM by calcium imaging in presence of ruthenium red; format: tissue-based
Method in brief: as §6

[41] = target: Transient receptor potential cation channel subfamily A member 1 (Rattus norvegicus) (UniProt Q6RI86); test: Activation of TRPA1 channel in rat dorsal root ganglion neurons assessed as increase in intracellular calcium level at 50 uM; format: tissue-based
Method in brief: as §5

[42] = target: Transient receptor potential cation channel subfamily A member 1 (Rattus norvegicus) (UniProt Q6RI86); test: Reversal of activation of TRPA1 channel in rat dorsal root ganglion neurons at 100 uM by calcium imaging in presence of camphor; format: tissue-based
Method in brief: as §6

Mus musculus [43] = test: Induction of paw lifting in intraplantarly dosed Swiss mouse at 120 nmol/paw; format: functional, organism-based
Method in brief: as §11

Chain of Transient receptor potential cation channel subfamily A member 1 (Rattus norvegicus) (Q6RI86 whole entry): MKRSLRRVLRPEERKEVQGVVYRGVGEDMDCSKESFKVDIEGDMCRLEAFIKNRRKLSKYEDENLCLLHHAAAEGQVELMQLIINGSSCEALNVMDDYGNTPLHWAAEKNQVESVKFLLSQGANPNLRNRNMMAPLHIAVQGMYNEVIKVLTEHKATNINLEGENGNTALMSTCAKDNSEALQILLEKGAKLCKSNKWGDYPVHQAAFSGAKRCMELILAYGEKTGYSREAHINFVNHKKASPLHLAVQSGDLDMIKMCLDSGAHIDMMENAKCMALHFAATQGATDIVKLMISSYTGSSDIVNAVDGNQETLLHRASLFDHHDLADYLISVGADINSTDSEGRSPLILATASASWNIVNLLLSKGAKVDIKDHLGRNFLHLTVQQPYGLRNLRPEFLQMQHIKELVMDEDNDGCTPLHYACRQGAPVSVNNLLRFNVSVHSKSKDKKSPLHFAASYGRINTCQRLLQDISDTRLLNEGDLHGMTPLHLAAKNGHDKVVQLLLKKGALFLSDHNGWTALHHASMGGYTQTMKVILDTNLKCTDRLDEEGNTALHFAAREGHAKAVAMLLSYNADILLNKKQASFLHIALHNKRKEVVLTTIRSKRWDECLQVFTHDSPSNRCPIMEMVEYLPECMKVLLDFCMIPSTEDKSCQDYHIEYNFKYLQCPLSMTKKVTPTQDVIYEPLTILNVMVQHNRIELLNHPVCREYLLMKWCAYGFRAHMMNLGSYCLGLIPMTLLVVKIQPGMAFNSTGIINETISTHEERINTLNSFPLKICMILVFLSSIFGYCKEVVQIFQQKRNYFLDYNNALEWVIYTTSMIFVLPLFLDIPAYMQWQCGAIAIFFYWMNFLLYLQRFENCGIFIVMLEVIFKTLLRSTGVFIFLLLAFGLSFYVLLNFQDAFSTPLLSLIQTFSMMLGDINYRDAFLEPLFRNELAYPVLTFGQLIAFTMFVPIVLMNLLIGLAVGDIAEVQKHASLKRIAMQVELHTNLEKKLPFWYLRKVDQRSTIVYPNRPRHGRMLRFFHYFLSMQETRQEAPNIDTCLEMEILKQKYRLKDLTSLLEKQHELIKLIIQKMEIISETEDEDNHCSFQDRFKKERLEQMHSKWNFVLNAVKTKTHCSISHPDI
T1 sequence (Q6RI86 whole entry): as above
Chain of Transient receptor potential cation channel subfamily A member 1 (Homo sapiens) (O75762 whole entry): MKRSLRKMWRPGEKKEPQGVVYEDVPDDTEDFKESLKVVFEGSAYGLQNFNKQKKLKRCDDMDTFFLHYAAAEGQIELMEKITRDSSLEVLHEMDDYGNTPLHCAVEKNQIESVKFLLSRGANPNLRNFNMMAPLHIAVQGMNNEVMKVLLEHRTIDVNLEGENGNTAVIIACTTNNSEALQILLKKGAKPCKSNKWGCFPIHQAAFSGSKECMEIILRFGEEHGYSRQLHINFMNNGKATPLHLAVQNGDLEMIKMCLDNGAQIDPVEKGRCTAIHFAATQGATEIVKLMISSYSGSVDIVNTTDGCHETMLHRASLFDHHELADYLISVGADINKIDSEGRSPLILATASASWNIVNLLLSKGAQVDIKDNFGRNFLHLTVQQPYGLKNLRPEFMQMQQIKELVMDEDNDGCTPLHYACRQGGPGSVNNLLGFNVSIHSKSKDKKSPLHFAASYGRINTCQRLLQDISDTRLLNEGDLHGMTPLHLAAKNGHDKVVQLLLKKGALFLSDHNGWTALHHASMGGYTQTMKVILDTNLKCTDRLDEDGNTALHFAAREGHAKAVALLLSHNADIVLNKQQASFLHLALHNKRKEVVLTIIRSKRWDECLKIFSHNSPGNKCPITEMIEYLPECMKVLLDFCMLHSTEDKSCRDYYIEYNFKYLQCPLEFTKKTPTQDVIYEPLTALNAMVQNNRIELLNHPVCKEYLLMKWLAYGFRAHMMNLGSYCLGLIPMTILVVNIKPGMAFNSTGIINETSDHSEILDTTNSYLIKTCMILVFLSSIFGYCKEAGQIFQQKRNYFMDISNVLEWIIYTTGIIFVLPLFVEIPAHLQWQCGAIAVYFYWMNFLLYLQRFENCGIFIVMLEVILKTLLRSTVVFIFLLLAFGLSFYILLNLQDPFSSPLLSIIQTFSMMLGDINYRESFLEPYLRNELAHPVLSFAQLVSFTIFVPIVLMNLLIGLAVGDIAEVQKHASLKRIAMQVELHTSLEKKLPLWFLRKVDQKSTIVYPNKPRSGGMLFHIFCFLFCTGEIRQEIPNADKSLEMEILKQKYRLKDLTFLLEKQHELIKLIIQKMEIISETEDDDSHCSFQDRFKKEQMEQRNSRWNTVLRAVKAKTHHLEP

Activity [2]: Active
SMILES: Oc1cc2c(cc1O)CN(C(=S)NCCc1ccc(Cl)cc1)CCC2
Activity (Rattus norvegicus [1]): Active
Activity (Mus musculus [3]): Active

SMILES: O=C/C=C/c1ccccc1 [CINNAMALDEHYDE]
Activity (Esophagus [4]): 5.8 fmol/g
Activity (Spinal cord [5]): 23.7 fmol/g
Activity (Esophagus [6]): 17.8 fmol/g
Activity (Spinal cord [7]): 63.8 fmol/g
Activity (Spinal cord [8]): 118.5 fmol/g
Activity (Esophagus [9]): 19.2 fmol/g
Activity (Spinal cord [10]): 160.5 fmol/g
Activity (Esophagus [11]): 31.5 fmol/g
Activity (Esophagus [12]): 93.2 fmol/g
Activity (Esophagus [13]): 6.3 fmol/g
Activity (Spinal cord [14]): 34.5 fmol/g
Activity (Spinal cord [15]): 720.4 fmol/g

SMILES: CC12CCC(CC1=O)C2(C)C (stereo not drawn)
Activity (Mus musculus [16]): Active

SMILES: CCCCCC(O)/C=C/C=O (stereo not drawn) [4-HYDROXYNON-2-ENAL]
Activity (Rattus norvegicus [17]): inactive
Activity (Rattus norvegicus [18]): Active
Activity [19]: Active
pEC50 [20]: 4.11
Activity (Mus musculus [21]): inactive
Activity [22]: Active
Activity [23]: inactive
Activity (Mus musculus [24]): inactive
Activity (Mus musculus [25]): Dose-dependent effect
Activity (Rattus norvegicus [26]): Dose-dependent effect
Activity (Esophagus [27]): Active
Activity [28]: inactive
Activity (Mus musculus [29]): inactive
Activity (Rattus norvegicus [30]): Dose-dependent effect
Activity (Spinal cord [31]): Active
Activity [32]: Active
Activity (Spinal cord [33]): Active
Activity (Esophagus [34]): Active
Activity (Mus musculus [35]): Dose-dependent effect
Activity [36]: Active
pEC50 [37]: 4.57
Activity (Rattus norvegicus [38]): inactive
Activity (Mus musculus [39]): Active
Activity [40]: inactive
Activity [41]: Active
Activity [42]: inactive
Activity (Mus musculus [43]): Active
